# Experimental data from ChEMBL document CHEMBL4689842, “EUbOPEN Chemogenomics Library wave 1” (2021).
# Columns and labels:
# Format in all cases: toxicity, cell-based
# Fibroblast [1] = experiment: Multiplex assay against human fibroblast
# In short: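 Per cents of healthy-nucleus cells form the tubulin, mitochondrial-mass and membrane-permeability phenotype values. Live cells were stained at seeding with Hoechst33342, BioTracker Green Microtubule Cytoskeleton Dye, MitoTracker Red and Annexin V Alexa Fluor 680. After compound addition they were imaged on a CQ1 microscope at 37°C and 5% CO2, and CellPathfinder machine-learning gating split them into Hoechst high-intensity objects or normal cells, normal cells into healthy, pyknosed or fragmented nuclei, and pyknosed cells into mitotic or apoptotic.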
# Fibroblast [2] = experiment: Incucyte cell viability with human fibroblast; conditions: 10 µM, compound concentration 10 uM; note: filed as whole numbers so only -1 and 0 and 1 occur
# U2OS = experiment: Incucyte cell viability with U2OS; conditions: human, 10 µM, compound concentration 10 uM; note: filed as whole numbers so only -1 and 0 and 1 occur
# HEK-293T = experiment: Incucyte cell viability with HEK293T; conditions: human, 10 µM, compound concentration 10 uM; note: filed as whole numbers so only -1 and 0 and 1 occur
# [3] = 12 h, 1 µM, compound concentration 1 uM, replicate 1
# [4] = 12 h, 1 µM, compound concentration 1 uM, replicate 2
# [5] = 12 h, 10 µM, compound concentration 10 uM, replicate 1
# [6] = 12 h, 10 µM, compound concentration 10 uM, replicate 2
# [7] = 24 h, 1 µM, compound concentration 1 uM, replicate 1
# [8] = 24 h, 1 µM, compound concentration 1 uM, replicate 2
# [9] = 24 h, 10 µM, compound concentration 10 uM, replicate 1
# [10] = 24 h, 10 µM, compound concentration 10 uM, replicate 2
# [11] = 48 h, 1 µM, compound concentration 1 uM, replicate 1
# [12] = 48 h, 1 µM, compound concentration 1 uM, replicate 2
# [13] = 48 h, 10 µM, compound concentration 10 uM, replicate 1
# [14] = 48 h, 10 µM, compound concentration 10 uM, replicate 2
# [15] = 0 h, replicate number 1, timepoint 0 hours
# [16] = 6 h, replicate number 2, timepoint 6 hours
# [17] = 12 h, replicate number 1, timepoint 12 hours
# [18] = 18 h, replicate number 1, timepoint 18 hours
# [19] = 24 h, replicate number 1, timepoint 24 hours
smiles,measurement,setting,value
CC(C)N1CCC(C)(C)c2cc(C#Cc3ccc(C(=O)O)cc3)ccc21,Population Apoptotic (%),Fibroblast [1]; [3],89%
same,Population Fragmented Nuclei (%),Fibroblast [1]; [3],42%
same,Population Healthy Nuclei (%),Fibroblast [1]; [3],41%
same,Population Hoechst High Intensity Objects (%),Fibroblast [1]; [3],41%
same,Population Membrane Permeable-Phenotype (%),Fibroblast [1]; [3],30%
same,Population Mitochondria Different-Phenotype (%),Fibroblast [1]; [3],6%
same,Population Mitotic Cells (%),Fibroblast [1]; [3],10%
same,Population Normal (%),Fibroblast [1]; [3],58%
same,Population Pyknosed Nuclei (%),Fibroblast [1]; [3],15%
same,Population Tubulin-Different-Phenotype (%),Fibroblast [1]; [3],46%
same,Total Cell Count,Fibroblast [1]; [3],207
same,Population Apoptotic (%),Fibroblast [1]; [4],20%
same,Population Fragmented Nuclei (%),Fibroblast [1]; [4],16%
same,Population Healthy Nuclei (%),Fibroblast [1]; [4],75%
same,Population Hoechst High Intensity Objects (%),Fibroblast [1]; [4],13%
same,Population Membrane Permeable-Phenotype (%),Fibroblast [1]; [4],6%
same,Population Mitochondria Different-Phenotype (%),Fibroblast [1]; [4],15%
same,Population Mitotic Cells (%),Fibroblast [1]; [4],80%
same,Population Normal (%),Fibroblast [1]; [4],86%
same,Population Pyknosed Nuclei (%),Fibroblast [1]; [4],8%
same,Population Tubulin-Different-Phenotype (%),Fibroblast [1]; [4],20%
same,Total Cell Count,Fibroblast [1]; [4],69
same,Population Apoptotic (%),Fibroblast [1]; [5],75%
same,Population Fragmented Nuclei (%),Fibroblast [1]; [5],89%
same,Population Healthy Nuclei (%),Fibroblast [1]; [5],6%
same,Population Hoechst High Intensity Objects (%),Fibroblast [1]; [5],76%
same,Population Membrane Permeable-Phenotype (%),Fibroblast [1]; [5],14%
same,Population Mitochondria Different-Phenotype (%),Fibroblast [1]; [5],0%
same,Population Mitotic Cells (%),Fibroblast [1]; [5],25%
same,Population Normal (%),Fibroblast [1]; [5],23%
same,Population Pyknosed Nuclei (%),Fibroblast [1]; [5],3%
same,Population Tubulin-Different-Phenotype (%),Fibroblast [1]; [5],7%
same,Total Cell Count,Fibroblast [1]; [5],898
same,Population Apoptotic (%),Fibroblast [1]; [6],0%
same,Population Fragmented Nuclei (%),Fibroblast [1]; [6],55%
same,Population Healthy Nuclei (%),Fibroblast [1]; [6],44%
same,Population Hoechst High Intensity Objects (%),Fibroblast [1]; [6],71%
same,Population Membrane Permeable-Phenotype (%),Fibroblast [1]; [6],4%
same,Population Mitochondria Different-Phenotype (%),Fibroblast [1]; [6],14%
same,Population Mitotic Cells (%),Fibroblast [1]; [6],0%
same,Population Normal (%),Fibroblast [1]; [6],28%
same,Population Pyknosed Nuclei (%),Fibroblast [1]; [6],0%
same,Population Tubulin-Different-Phenotype (%),Fibroblast [1]; [6],28%
same,Total Cell Count,Fibroblast [1]; [6],327
same,Population Apoptotic (%),Fibroblast [1]; [7],85%
same,Population Fragmented Nuclei (%),Fibroblast [1]; [7],39%
same,Population Healthy Nuclei (%),Fibroblast [1]; [7],48%
same,Population Hoechst High Intensity Objects (%),Fibroblast [1]; [7],41%
same,Population Membrane Permeable-Phenotype (%),Fibroblast [1]; [7],29%
same,Population Mitochondria Different-Phenotype (%),Fibroblast [1]; [7],1%
same,Population Mitotic Cells (%),Fibroblast [1]; [7],14%
same,Population Normal (%),Fibroblast [1]; [7],58%
same,Population Pyknosed Nuclei (%),Fibroblast [1]; [7],11%
same,Population Tubulin-Different-Phenotype (%),Fibroblast [1]; [7],38%
same,Total Cell Count,Fibroblast [1]; [7],202
same,Population Apoptotic (%),Fibroblast [1]; [8],50%
same,Population Fragmented Nuclei (%),Fibroblast [1]; [8],18%
same,Population Healthy Nuclei (%),Fibroblast [1]; [8],76%
same,Population Hoechst High Intensity Objects (%),Fibroblast [1]; [8],4%
same,Population Membrane Permeable-Phenotype (%),Fibroblast [1]; [8],3%
same,Population Mitochondria Different-Phenotype (%),Fibroblast [1]; [8],10%
same,Population Mitotic Cells (%),Fibroblast [1]; [8],50%
same,Population Normal (%),Fibroblast [1]; [8],95%
same,Population Pyknosed Nuclei (%),Fibroblast [1]; [8],5%
same,Population Tubulin-Different-Phenotype (%),Fibroblast [1]; [8],18%
same,Total Cell Count,Fibroblast [1]; [8],81
same,Population Apoptotic (%),Fibroblast [1]; [9],72%
same,Population Fragmented Nuclei (%),Fibroblast [1]; [9],86%
same,Population Healthy Nuclei (%),Fibroblast [1]; [9],7%
same,Population Hoechst High Intensity Objects (%),Fibroblast [1]; [9],78%
same,Population Membrane Permeable-Phenotype (%),Fibroblast [1]; [9],33%
same,Population Mitochondria Different-Phenotype (%),Fibroblast [1]; [9],0%
same,Population Mitotic Cells (%),Fibroblast [1]; [9],27%
same,Population Normal (%),Fibroblast [1]; [9],21%
same,Population Pyknosed Nuclei (%),Fibroblast [1]; [9],5%
same,Population Tubulin-Different-Phenotype (%),Fibroblast [1]; [9],20%
same,Total Cell Count,Fibroblast [1]; [9],921
same,Population Apoptotic (%),Fibroblast [1]; [10],100%
same,Population Fragmented Nuclei (%),Fibroblast [1]; [10],49%
same,Population Healthy Nuclei (%),Fibroblast [1]; [10],47%
same,Population Hoechst High Intensity Objects (%),Fibroblast [1]; [10],66%
same,Population Membrane Permeable-Phenotype (%),Fibroblast [1]; [10],3%
same,Population Mitochondria Different-Phenotype (%),Fibroblast [1]; [10],3%
same,Population Mitotic Cells (%),Fibroblast [1]; [10],0%
same,Population Normal (%),Fibroblast [1]; [10],33%
same,Population Pyknosed Nuclei (%),Fibroblast [1]; [10],2%
same,Population Tubulin-Different-Phenotype (%),Fibroblast [1]; [10],26%
same,Total Cell Count,Fibroblast [1]; [10],352
same,Population Apoptotic (%),Fibroblast [1]; [11],57%
same,Population Fragmented Nuclei (%),Fibroblast [1]; [11],47%
same,Population Healthy Nuclei (%),Fibroblast [1]; [11],45%
same,Population Hoechst High Intensity Objects (%),Fibroblast [1]; [11],45%
same,Population Membrane Permeable-Phenotype (%),Fibroblast [1]; [11],29%
same,Population Mitochondria Different-Phenotype (%),Fibroblast [1]; [11],0%
same,Population Mitotic Cells (%),Fibroblast [1]; [11],42%
same,Population Normal (%),Fibroblast [1]; [11],54%
same,Population Pyknosed Nuclei (%),Fibroblast [1]; [11],6%
same,Population Tubulin-Different-Phenotype (%),Fibroblast [1]; [11],29%
same,Total Cell Count,Fibroblast [1]; [11],202
same,Population Apoptotic (%),Fibroblast [1]; [12],0%
same,Population Fragmented Nuclei (%),Fibroblast [1]; [12],57%
same,Population Healthy Nuclei (%),Fibroblast [1]; [12],42%
same,Population Hoechst High Intensity Objects (%),Fibroblast [1]; [12],35%
same,Population Membrane Permeable-Phenotype (%),Fibroblast [1]; [12],14%
same,Population Mitochondria Different-Phenotype (%),Fibroblast [1]; [12],5%
same,Population Mitotic Cells (%),Fibroblast [1]; [12],100%
same,Population Normal (%),Fibroblast [1]; [12],64%
same,Population Pyknosed Nuclei (%),Fibroblast [1]; [12],0%
same,Population Tubulin-Different-Phenotype (%),Fibroblast [1]; [12],25%
same,Total Cell Count,Fibroblast [1]; [12],198
same,Population Apoptotic (%),Fibroblast [1]; [13],60%
same,Population Fragmented Nuclei (%),Fibroblast [1]; [13],90%
same,Population Healthy Nuclei (%),Fibroblast [1]; [13],6%
same,Population Hoechst High Intensity Objects (%),Fibroblast [1]; [13],77%
same,Population Membrane Permeable-Phenotype (%),Fibroblast [1]; [13],25%
same,Population Mitochondria Different-Phenotype (%),Fibroblast [1]; [13],0%
same,Population Mitotic Cells (%),Fibroblast [1]; [13],40%
same,Population Normal (%),Fibroblast [1]; [13],22%
same,Population Pyknosed Nuclei (%),Fibroblast [1]; [13],2%
same,Population Tubulin-Different-Phenotype (%),Fibroblast [1]; [13],18%
same,Total Cell Count,Fibroblast [1]; [13],1050
same,Population Apoptotic (%),Fibroblast [1]; [14],0%
same,Population Fragmented Nuclei (%),Fibroblast [1]; [14],93%
same,Population Hoechst High Intensity Objects (%),Fibroblast [1]; [14],84%
same,Population Membrane Permeable-Phenotype (%),Fibroblast [1]; [14],20%
same,Population Mitochondria Different-Phenotype (%),Fibroblast [1]; [14],10%
same,Population Mitotic Cells (%),Fibroblast [1]; [14],0%
same,Population Normal (%),Fibroblast [1]; [14],15%
same,Population Pyknosed Nuclei (%),Fibroblast [1]; [14],0%
same,Population Tubulin-Different-Phenotype (%),Fibroblast [1]; [14],10%
same,Total Cell Count,Fibroblast [1]; [14],961
same,Growth Rate,Fibroblast [2]; [15],0
same,Growth Rate,Fibroblast [2]; [16],0
same,Growth Rate,Fibroblast [2]; [17],0
same,Growth Rate,"Fibroblast [2]; 12 h, replicate number 2, timepoint 12 hours",1
same,Growth Rate,Fibroblast [2]; [18],0
same,Growth Rate,Fibroblast [2]; [19],0
same,Growth Rate,U2OS; [15],0
same,Growth Rate,U2OS; [16],0
same,Growth Rate,U2OS; [17],1
same,Growth Rate,U2OS; [18],1
same,Growth Rate,U2OS; [19],1
same,Growth Rate,HEK-293T; [15],1
same,Growth Rate,"HEK-293T; 0 h, replicate number 2, timepoint 0 hours",0
same,Growth Rate,"HEK-293T; 6 h, replicate number 1, timepoint 6 hours",1
same,Growth Rate,HEK-293T; [17],0
same,Growth Rate,HEK-293T; [18],0
same,Growth Rate,HEK-293T; [19],0
